An excerpt weighted towards active compounds, which were near 3.5% of everything screened.
RGS4 inh – human RGS4 inhibition. HEK293 M3R/RGS4 inducible, Fluo-4 calcium flux; hits give high values; triggered by carbachol at its EC20. B-score at 10 µM. 310,000 tested, 0.45% active. AID 463165;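 active means B-score, a plate-corrected calcium signal, over three deviations above library mean, with baseline fluorescence within five deviations of library mean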;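 further: RGS4 expression induced by doxycycline in cells with stable M3 receptor; B-score is computed from the integrated fluorescence ratio over baseline after carbachol; higher B-score means a larger calcium signal and so more RGS4 inhibition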
Target sequence (P49798 whole entry, looked up): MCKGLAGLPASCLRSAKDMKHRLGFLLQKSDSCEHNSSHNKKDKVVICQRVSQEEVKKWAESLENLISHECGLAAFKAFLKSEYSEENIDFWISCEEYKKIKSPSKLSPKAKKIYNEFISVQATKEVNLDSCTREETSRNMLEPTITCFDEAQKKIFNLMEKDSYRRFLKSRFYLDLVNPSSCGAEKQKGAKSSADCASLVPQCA
RGS4 act – potentiators or activators of RGS4. HEK293 M3R/inducible RGS4, carbachol calcium flux Fluo4; hits give low values. B-score at 10 µM. 310,000 tested, 0.92% active;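 active means B-score of the integrated calcium signal more than 4 SD below the library mean, with starting fluorescence not abnormally high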;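 further: negative B-score means reduced calcium response which marks RGS4 activation or potentiation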
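Reagent: ECmax carbachol challenge; Test system: M3R-expressing HEK293 line, RGS4 induced by doxycycline; Schedule: overnight RGS4 induction, 30 min dye load 37 °C, 20 min compound RT; Detection: calcium dye Fluo4 fluorescence; Read-out: Agonist-evoked peak-minus-minimum fluorescence over baseline, integrated ratio, B score.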
MrgX1 allo act – allosterically activates human MrgX1 receptor signaling; Q96LB2; MrgX1-HEK293, Fluo-4 calcium flux, FDSS; hits give high values; B-score at 10 µM; 310,000 tested, 0.63% active;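 active means plate-corrected calcium response at least 3 library SD above typical, normal starting fluorescence, not activating the receptor alone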;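 further: compound read alongside a low EC10 to EC30 dose of BAM8-22 agonist; peak minus trough fluorescence over baseline measured at the second addition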
Target sequence (Q96LB2 whole entry, looked up): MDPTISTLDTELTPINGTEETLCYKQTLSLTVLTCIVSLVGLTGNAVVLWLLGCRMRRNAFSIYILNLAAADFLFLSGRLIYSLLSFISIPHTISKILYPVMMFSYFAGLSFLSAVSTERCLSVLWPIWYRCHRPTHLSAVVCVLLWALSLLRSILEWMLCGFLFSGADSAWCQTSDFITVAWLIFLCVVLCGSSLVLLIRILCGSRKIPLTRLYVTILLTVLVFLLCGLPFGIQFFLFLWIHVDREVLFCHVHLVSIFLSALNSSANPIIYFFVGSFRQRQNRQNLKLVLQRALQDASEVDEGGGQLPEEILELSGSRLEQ
MrgX1 antagonist – antagonists of human MrgX1 receptor; Q96LB2; MRGX1-HEK293 calcium flux, Fluo-4, BAM8-22 antagonism; hits give low values; B-score at 10 µM; 310,000 tested, 1.3% active; AID 588676;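 active means calcium-response B-score plate-corrected more than 3 library SD below zero, starting fluorescence within 5 deviations, no agonist response on first addition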;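 further: peak minus trough fluorescence over baseline after final BAM8-22 challenge near maximal dose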
MrgX1 agonist – agonists of human MrgX1 receptor. Q96LB2. MrgX1-HEK293 cells, Fluo-4 calcium fluorescence, agonist mode; hits give high values. B-score at 10 µM. 310,000 tested, 0.44% active;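 active means calcium response B-score plate-corrected fluorescence ratio at least 3 library SD, with starting fluorescence B-score inside 5 SD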
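times = overnight plating, then 30 min 37 °C plus 30 min room-temperature dye loading | assay system = stable human MrgX1 HEK293 cell line | input = fifteen thousand cells per well | signal = kinetic calcium dye fluorescence, Fluo-4 NW | dosing = compound delivered in addition one of three | read-out = B-scored fluorescence response ratio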
Starred values were filed as active, the others as inactive; i = inactive; x = not tested or not shown.

SMILES	RGS4 inh	RGS4 act	MrgX1 allo act	MrgX1 antagonist	MrgX1 agonist
Clc1ccccc1-c1nn2c(-c3ccccn3)nnc2s1	i	i	i	i	i
O=C1c2cccc3cc([N+](=O)[O-])cc(c23)C(=O)N1CCN1CCCC1	i	i	x	x	x
CC(=O)/C(N=Nc1cc2c(c([N+](=O)[O-])c1C)C(C)(C)CC2(C)C)=C(\C)O	i	i	9.4*	i	i
C#CCOCCOCCOCCNc1nc(N2CCN(C(=O)CCCCCCCCCCNC(=O)[C@H](CCCCN)n3cc(C)nn3)CC2)nc(N2CCN(C(=O)CCCCCCCCCCNC(=O)[C@@H]([C@H](C)O)n3cc(C)nn3)CC2)n1	x	x	i	i	i
COc1ccc(C2CC(c3ccccc3)=NN2C(=O)COC(=O)c2cccnc2)cc1 (configuration not stated)	i	i	i	i	i
CN1CCC=C(C(=O)N2c3ccccc3Sc3ccc(Cl)cc32)C1	i	-10*	i	i	i
CCC1=NN2C(=N)/C(=C/c3ccc(OS(=O)(=O)c4ccccc4)c(OC)c3)C(=O)N=C2S1	i	i	i	i	i
C=CCNC(=O)c1onc(CSc2cc(C)ccc2C)c1C(=O)O	i	i	i	i	i
O=S(=O)(/C=C/c1ccccc1)NCc1ccccc1Cl	i	i	i	i	i
COc1ccc(-n2c(CCc3ccccc3)nnc2SCC(=O)c2ccccc2)cc1	i	i	i	i	i
Fc1ccc2c(c1)Sc1ccc(Cl)cc1CC2N1CCN(CCC2OCCO2)CC1 (configuration not stated)	i	-7.3*	i	i	i
O=C(CSc1nnc(-c2cccs2)o1)N1CCc2ccccc21	i	i	i	i	i
COc1ccnc(CSC(N)=Nc2ccccc2OC)c1	i	i	i	i	i
COc1cc(/C=N/NC(N)=S)ccc1OCC(=O)Nc1ccc(C)cc1	i	i	i	-5.5*	i
CC1CCN(Cc2ccc(NC(=O)C3CCN(c4nnc(-n5cccc5)s4)CC3)cc2)CC1	i	-8.2*	i	i	i
NC(=O)C(CC(=O)O)NC(=O)[C@@H]1CCOc2c(I)cc([N+](=O)[O-])cc2C(=O)N[C@@H](CCC(=O)O)C(=O)N[C@@H](CO)C(=O)N1 (some centres not stated)	x	x	i	-6.1*	i
Cc1cc(C(=O)Nc2c(C)nn(Cc3ccc(F)cc3)c2C)on1	i	i	i	-4.9*	i
O=C(/C=C/NNC(=O)c1ccc(Br)cc1)c1ccccc1	i	i	i	i	i
Cc1ccc(CN2C(=O)/C(=C\c3ccc(C(=O)NCc4cccnc4)cc3)Oc3ccccc32)cc1	i	i	i	-4.6*	i
O=C(CCc1nnc(CCCCc2ccccc2)o1)NCCN1CCOC1=O	i	i	i	-5.3*	i
Cc1ccc(S(=O)(=O)NNC(=O)c2cccc(O)c2)cc1	i	i	i	-6.5*	i
CCOC(=O)Nc1ccc2c(c1)N(C(=O)CCN(CC)CC)c1ccccc1S2=O (configuration not stated)	i	i	i	i	30*
O=C(NCc1ccc(F)cc1)c1cc(-c2cccs2)on1	i	i	i	i	i
Cc1ccccc1SCC(=O)OCC(=O)Nc1sccc1C(N)=O	i	i	i	i	i
COc1cccc(C(=O)Oc2cc(C)[nH]c(=O)c2[N+](=O)[O-])c1OC	i	i	i	-4.8*	i
SMILES	RGS4 inh	RGS4 act	MrgX1 allo act	MrgX1 antagonist	MrgX1 agonist
Cc1nc2ccccn2c1C(=O)CSc1ccc(Cl)cc1Cl	i	i	i	i	i
COc1ccc(CN(N=O)C2CC(=O)N(c3ccc(OC)cc3)C2=O)cc1 (configuration not stated)	i	-10*	i	i	i
COc1ccc(N2CCN(S(=O)(=O)c3cccc4cccnc34)CC2)cc1	i	i	i	i	i
COc1ccc(C)cc1Nc1n[n+](-c2ccccc2)c(-c2cc([N+](=O)[O-])cc(OC)c2O)s1	i	i	i	-6*	i
COc1ccccc1NS(=O)(=O)c1cccc(C(=O)N/N=C/c2ccc(C)o2)c1	i	i	18*	i	i
Cc1ccc(NC(=O)c2ccco2)c(NC(=O)COc2ccccc2)c1	i	i	i	i	i
COc1ccc(N/C=C2\CCOC2=O)cc1	i	i	i	i	i
CC(C)(C)c1cc(CCC(=O)NN)cc(C(C)(C)C)c1O	i	i	i	i	i
Cc1ccc(C)c(NC(=S)NCc2ccc3c(c2)OCO3)c1	i	-7.2*	i	i	i
CCOc1ccccc1-c1nc(SCC(=O)O)n[nH]1	i	i	i	i	i
CCCN(CCC)C(=O)Cn1c(=O)c2ccccc2n2c(=S)sc(-c3ccccc3C)c12	i	i	i	-4.6*	i
Cc1nc(NC(=O)CSc2nnc(-c3ccccc3)c(-c3ccccc3)n2)c(Cl)cc1Cl	i	-7.2*	i	i	i
COc1ccc(NC(=S)NCc2ccc(F)cc2)cc1	i	i	i	i	i
CCc1ccc(/C=C2\C(=N)N3N=C(CC(=O)N4CCCCC4)SC3=NC2=O)cc1	i	i	i	i	i
C#CCOCCOCCOCCNc1nc(N2CCN(C(=O)CCCCCCCCCCNC(=O)[C@H](CCCCN)n3cc(C)nn3)CC2)nc(N2CCN(C(=O)CCCCCCCCCCNC(=O)[C@H](CCCN=C(N)N)n3cc(C[C@@H](C)CC)nn3)CC2)n1	x	x	i	i	104*
Cc1cccc(N2CCN(C(=O)c3ccc(CS(=O)Cc4cccc(Cl)c4)o3)CC2)c1C (configuration not stated)	i	-10*	i	i	i
Cc1nn(C)c(C(=O)N/N=C/c2ccccc2)c1[N+](=O)[O-]	i	-9.9*	i	i	i
Cc1cc(C(=O)N/N=C/c2cccn2C)no1	i	i	i	i	i
CCOc1ccc(C(=O)NCC(=O)N2CCN(C/C=C/c3ccccc3)CC2)cc1OCC	i	-7.2*	i	i	i
COc1ccc(C(=O)NC(=S)NNC(=O)c2ccccc2C)cc1	i	i	i	i	62*
COc1ccc(C(=O)C2CCCN(S(=O)(=O)N(C)C)C2)c(C)c1 (configuration not stated)	i	i	i	i	i
Cc1nnc2ccc(-c3ccc(NS(=O)(=O)c4ccccc4F)cc3)nn12	i	i	i	i	i
C/C(=N\NC(=O)c1ccc(Cn2cc(Br)cn2)o1)c1ccc(NC(=O)c2ccoc2C)cc1	i	-9.5*	x	x	x

Compound activity deposited in PubChem BioAssay by Johns Hopkins Ion Channel Center.
